Reference: publication PMC4569539 (Bioorganic & medicinal chemistry letters, 2015)
Read-outs that look alike come from different tables or passages of the source.

Tests used:
[1] = stated as known for 1 and related congeners, no reference given; cited from earlier work
[2] = type: in vivo; details: plasma concentration after ip versus oral administration
[3] = system: acetylated α-tubulin; experiment: Acetylated α-tubulin in brain homogenates after repeated dosing; type: in vivo; details: normal mice, 1 day after two 5 mg/kg doses (ip)
[4] = Brain and plasma pharmacokinetics after ip administration of 5 mg/kg; type: in vivo; details: mice, after ip injection of 5 mg/kg of 4
Method in brief: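 Mice received the test compound at 5 mg/kg ip. Brain and plasma levels were followed over time to give elimination rates from each compartment. In a repeat-dose arm, tissues were sampled 4 h after a single 5 mg/kg ip dose or 4 h after the second of two doses given 4 h apart. Brain-to-plasma concentration ratios were calculated for each regimen.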

[5] = cited from earlier work

SMILES | distribution of metabolites in brain and plasma samples [4] | brain penetration [5] | differential between brain and plasma half-life [5] | also measured
CNCCCOc1cc(F)c(-c2c(Cl)nc3ncnn3c2N[C@@H](C)C(F)(F)F)c(F)c1 [compound 1, cevipabulin] |  |  |  | oral bioavailability [1]: orally bioavailable
C[C@H](Nc1c(-c2c(F)cc(OCCCO)cc2F)c(Cl)nc2ncnn12)C(F)(F)F [compound 4, (S)-3-(4-(5-Chloro-7-((1,1,1-trifluoropropan-2-yl)amino)-[1,2,4]triazolo[1,5-a]pyrimidin-6-yl)-3,5-difluorophenoxy)-propan-1-ol] |  |  |  | oral bioavailability [2]: orally bioavailable; acetylated α-tubulin (marker of stable MTs) in brain homogenates [3]: significant elevation
C[C@H](Nc1c(-c2c(F)cc(OCCC(=O)O)cc2F)c(Cl)nc2ncnn12)C(F)(F)F [compound 5] | detected predominantly in plasma |  |  | 
C[C@H](Nc1c(-c2c(F)cc(O)cc2F)c(Cl)nc2ncnn12)C(F)(F)F [compound 6] | detected predominantly in plasma |  |  | 
C/C(=C\c1csc(C)n1)[C@@H]1C[C@@H]2O[C@]2(C)CCC[C@H](C)[C@H](O)[C@@H](C)C(=O)C(C)(C)[C@@H](O)CC(=O)O1 [epothilone B] |  | brain penetrant | large differential | 
C/C1=C/C[C@@H](/C(C)=C/c2csc(C)n2)OC(=O)C[C@H](O)C(C)(C)C(=O)[C@H](C)[C@@H](O)[C@@H](C)CCC1 [epothilone D] |  | brain penetrant | large differential | 
